From ChEMBL document CHEMBL1156948, “Statistical molecular design of a focused salicylidene acylhydrazide library and multivariate QSAR of inhibition of type III secretion in the Gram-negative bacterium Yersinia” (Bioorg Med Chem, 2010)
Calls of active or inactive are those of the source.

Key:
[1] = system: Yersinia pseudotuberculosis YPIII; assay: Inhibition of T3S in Yersinia pseudotuberculosis YPIII expressing yopE-luxAB at 50 uM after 3 hrs by luciferase reporter gene assay
Procedure, shortened: (§1)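 Strain YPIII pIB102 (yopE-luxAB) grown overnight at room temperature in BHI with 5 mM EGTA and 20 mM MgCl2 (calcium depletion), adjusted to OD600 0.088–0.095. Compound added from DMSO at 1.56–200 µM final (eight concentrations). Shaken 1 h at room temperature, then 2 h at 37 °C. Decanal added and light emission read immediately. Triplicates, repeated at least three times.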

[2] = system: Yersinia pseudotuberculosis YPIII; assay: Inhibition of T3S in Yersinia pseudotuberculosis YPIII expressing yopE-luxAB at 200 uM after 3 hrs by luciferase reporter gene assay; procedure, shortened: as §1
[3] = system: Yersinia pseudotuberculosis YPIII; assay: Inhibition of T3S in Yersinia pseudotuberculosis YPIII expressing yopE-luxAB at 3.13 uM after 3 hrs by luciferase reporter gene assay; procedure, shortened: as §1
J774 = assay: Cytotoxicity against mouse J774 cells at 25 to 100 uM after 14 hrs using calcein AM staining by fluorescence microscopy; type: cell-based; settings: j774, 14 h
Procedure, shortened: (§2)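 J774A macrophages (4×10⁴/well, DMEM with 10% FCS, gentamicin 3 µg/mL, 24 h at 37 °C, 5% CO2) washed with PBS, then given fresh DMEM with compound plus bacteria (OD600 0.002), final 25, 50, 100 µM, DMSO below 0.5%. ETEC grown overnight in LB at 37 °C, diluted and grown 3 h. 14 h at 37 °C, 5% CO2; CalceinAM 40 min, fluorescence 485/535 nm, confirmed by microscopy; uninfected cells = 100% viability; gentamicin 5 µg/mL rescue control.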

[4] = system: Yersinia pseudotuberculosis YPIII; assay: Inhibition of T3S in Yersinia pseudotuberculosis YPIII expressing yopE-luxAB at 1.56 uM after 3 hrs by luciferase reporter gene assay; procedure, shortened: as §1
[5] = system: Yersinia pseudotuberculosis; assay: Antibacterial activity against Yersinia pseudotuberculosis expressing pIB102 infected in mouse J774 cells assessed as inhibition of bacteria-induced cell death at 50 uM after 14 hrs using calcein AM staining by fluorescence microscopy; type: functional, organism-based
Procedure, shortened: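 J774A macrophages (4 × 10^4 cells/well) grown 24 h in DMEM/10% FCS/gentamicin. Wild-type pIB102 grown in LB plus kanamycin overnight at room temperature, diluted 1/10 in DMEM, shaken 1 h at room temperature then 2 h at 37 °C. Added at OD600 = 0.002 with compound (25, 50, 100 µM final; DMSO <0.5%). Incubated 14 h, 37 °C, 5% CO2. CalceinAM 40 min, fluorescence 485/535 nm; uninfected cells = 100% viability.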

[6] = system: Yersinia pseudotuberculosis YPIII; assay: Inhibition of T3S in Yersinia pseudotuberculosis YPIII expressing yopE-luxAB at 12.5 uM after 3 hrs by luciferase reporter gene assay; procedure, shortened: as §1
[7] = system: Yersinia pseudotuberculosis YPIII; assay: Inhibition of T3S in Yersinia pseudotuberculosis YPIII expressing yopE-luxAB at 6.25 uM after 3 hrs by luciferase reporter gene assay; procedure, shortened: as §1
Escherichia coli [8] = assay: Antibacterial activity against Enterotoxigenic Escherichia coli infected in mouse J774 cells assessed as inhibition of bacteria-induced cell death at 25 to 100 uM after 14 hrs using calcein AM staining by fluorescence microscopy; type: functional, organism-based; procedure, shortened: as §2
[9] = system: Yersinia pseudotuberculosis; assay: Antibacterial activity against Yersinia pseudotuberculosis expressing pIB102 at 100 uM after 23 hrs by broth dilution assay; type: functional, organism-based
Procedure, shortened: (§3)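 Wild-type pIB102 grown overnight in LB at room temperature, diluted to OD600 = 0.1 in LB with 2.5 mM CaCl2. Compound added from DMSO stock to final 50 and 100 µM. Incubated at 37 °C with absorbance at 595 nm read over 23 h.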

[10] = system: Yersinia pseudotuberculosis YPIII; assay: Inhibition of T3S in Yersinia pseudotuberculosis YPIII expressing yopE-luxAB at 25 uM after 3 hrs by luciferase reporter gene assay; procedure, shortened: as §1
Escherichia coli [11] = assay: Antibacterial activity against Escherichia coli DH5[alpha] at 50 uM after 23 hrs by broth dilution assay; type: functional, organism-based
Procedure, shortened: (§4)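 Overnight LB culture of E. coli DH5α grown at 37 °C, diluted to OD600 0.1 in LB with 2.5 mM CaCl2; compound added from DMSO stock to final 50 or 100 µM. Incubated at 37 °C with absorbance at 595 nm followed over 23 h.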

[12] = system: Yersinia pseudotuberculosis; assay: Antibacterial activity against Yersinia pseudotuberculosis expressing pIB102 at 50 uM after 23 hrs by broth dilution assay; type: functional, organism-based; procedure, shortened: as §3
[13] = system: Yersinia pseudotuberculosis YPIII; assay: Inhibition of T3S in Yersinia pseudotuberculosis YPIII expressing yopE-luxAB at 100 uM after 3 hrs by luciferase reporter gene assay; procedure, shortened: as §1
Escherichia coli [14] = assay: Antibacterial activity against Escherichia coli DH5[alpha] at 100 uM after 23 hrs by broth dilution assay; type: functional, organism-based; procedure, shortened: as §4
[15] = target: Tyrosine-protein phosphatase YopH (Yersinia pseudotuberculosis serotype I (strain IP32953)) (UniProt P08538); assay: Inhibition of YopH in Yersinia pseudotuberculosis YPIII expressing yopE-luxAB treated 3 hrs before substrate addition measured after 15 mins by microplate reader
Tyrosine-protein phosphatase YopH (Yersinia pseudotuberculosis serotype I (strain IP32953)), sequence (P08538 whole entry): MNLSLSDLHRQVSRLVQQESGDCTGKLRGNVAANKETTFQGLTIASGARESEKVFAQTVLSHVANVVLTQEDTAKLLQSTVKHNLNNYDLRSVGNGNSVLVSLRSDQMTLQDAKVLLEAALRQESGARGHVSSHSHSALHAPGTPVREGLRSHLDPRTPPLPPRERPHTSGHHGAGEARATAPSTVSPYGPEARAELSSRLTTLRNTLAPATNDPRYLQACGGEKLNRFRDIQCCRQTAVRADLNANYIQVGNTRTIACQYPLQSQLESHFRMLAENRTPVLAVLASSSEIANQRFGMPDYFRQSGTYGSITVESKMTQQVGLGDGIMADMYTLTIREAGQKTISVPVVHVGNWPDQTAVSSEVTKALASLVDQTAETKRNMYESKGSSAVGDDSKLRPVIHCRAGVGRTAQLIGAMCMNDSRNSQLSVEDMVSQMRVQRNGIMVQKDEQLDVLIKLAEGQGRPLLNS
Procedure, shortened: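 Same calcium-depleted YPIII pIB102 cultures and compound exposure (1 h room temperature, then 2 h 37 °C). An aliquot of the bacterial suspension was mixed with 25 mM p-nitrophenyl phosphate, 40 mM MES pH 5.0, 1.6 mM DTT. Incubated 15 min at 37 °C, quenched with 1 M NaOH, absorbance read at 405 nm. Triplicates, repeated at least three times.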

[16] = Aqueous solubility at 200 uM; type: physicochemical; settings: buffer

SMILES	inhibition [1] [%]	inhibition [2] [%]	inhibition [3] [%]	Activity (J774)	inhibition [4] [%]	inhibition [5]	inhibition [6] [%]	inhibition [7] [%]	inhibition (Escherichia coli [8])	Activity [9]	inhibition [10] [%]	Activity (Escherichia coli [11])	Activity [12]	inhibition [13] [%]	Activity (Escherichia coli [14])	inhibition [15]	solubility [16]
COc1cccc(C(=O)N/N=C/c2cccc(F)c2O)c1	45	74	7	Non-toxic	-2	Active	11	9	inactive	inactive	17	inactive	inactive	58	inactive	–	–
COc1cc(C(=O)N/N=C/c2ccc(O)c(O)c2O)cc(OC)c1OC	50	62	11	–	-10	–	19	14	–	inactive	31	inactive	inactive	58	inactive	inactive	–
CC(C)(C)c1cc(/C=N/NC(=O)c2cccc(C(F)(F)F)c2)c(O)c(C(C)(C)C)c1	9	2	-10	Non-toxic	–	inactive	7	3	inactive	inactive	6	inactive	inactive	11	inactive	–	–
NC(=O)C(=O)N/N=C/c1c(O)cc(O)cc1O	51	64	5	–	-1	–	17	17	–	inactive	26	inactive	inactive	63	inactive	inactive	–
O=C(N/N=C/c1cc(Br)ccc1O)c1ccncc1	87	98	14	Non-toxic	-8	Active	24	13	–	inactive	43	inactive	inactive	95	inactive	–	–
COc1ccc(Br)c(/C=N/NC(=O)c2ccncc2)c1O	54	35	9	–	–	–	18	18	–	inactive	27	inactive	inactive	77	inactive	inactive	–
O=C(CCc1ccc(F)cc1)N/N=C/c1cc(F)cc(Cl)c1O	63	94	2	Non-toxic	-6	inactive	10	-1	inactive	inactive	15	inactive	inactive	90	inactive	–	–
O=C(N/N=C/c1cc(I)cc(I)c1O)c1cc(Cl)cc(Cl)c1	26	–	12	–	0	–	17	15	–	inactive	23	inactive	inactive	21	inactive	inactive	Insoluble
CCN(CC)c1ccc(/C=N/NC(=O)c2ccc(OC)c(OC)c2)c(O)c1	66	56	14	–	–	–	29	14	–	inactive	44	inactive	inactive	66	inactive	inactive	–
O=C(COc1ccc([N+](=O)[O-])cc1)N/N=C/c1cccc(F)c1O	84	97	-5	Non-toxic	–	Active	4	6	inactive	inactive	25	inactive	inactive	95	inactive	Active	–
COc1ccc(Br)c(/C=N/NC(=O)c2snnc2C)c1O	60	–	14	–	-5	–	21	19	–	inactive	34	inactive	inactive	71	inactive	–	Insoluble
